Data taken from ChEMBL document CHEMBL1140079, “Discovery of orally bioavailable cathepsin S inhibitors for the reversal of neuropathic pain” (J Med Chem, 2008).
pIC50: −log10 of the molar value.

Tests used:
[1] = biological target: Cathepsin S (Homo sapiens, UniProt P25774); assay: Inhibition of human recombinant cathepsin S by fluorescence assay
Method in brief: (§1)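 Recombinant human enzymes in a fluorescence assay; substrate Z-Phe-Arg-MCA for cathepsins K and L, Z-Leu-Leu-Arg-MCA for cathepsin S. Means of two experiments, each run in duplicate; individual points within a 2-fold range of each other.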

[2] = biological target: T1, Cathepsin K (Homo sapiens, UniProt P43235); assay: Inhibition of human recombinant cathepsin K by fluorescence assay; method in brief: as §1
T1 sequence (P43235 whole entry): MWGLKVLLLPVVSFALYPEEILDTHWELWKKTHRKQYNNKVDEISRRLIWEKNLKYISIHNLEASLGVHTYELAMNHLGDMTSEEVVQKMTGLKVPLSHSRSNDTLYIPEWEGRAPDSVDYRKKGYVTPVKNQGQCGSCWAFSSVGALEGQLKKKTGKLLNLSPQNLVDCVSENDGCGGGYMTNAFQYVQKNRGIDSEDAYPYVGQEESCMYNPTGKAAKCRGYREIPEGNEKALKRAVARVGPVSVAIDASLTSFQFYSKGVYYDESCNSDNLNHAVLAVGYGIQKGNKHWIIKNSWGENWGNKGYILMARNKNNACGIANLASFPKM

[3] = biological target: Procathepsin L (Homo sapiens, UniProt P07711); assay: Inhibition of human recombinant cathepsin L by fluorescence assay; method in brief: as §1
[4] = Plasma clearance in Sprague-Dawley rat at 1 mg/kg, iv and 3 mg/kg, po by LC/MS analysis; type: ADME, organism-based
Method in brief: (§2)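 Male Sprague-Dawley rats dosed orally at 3 mg/kg as a suspension and intravenously at 1 mg/kg as a bolus. Plasma levels quantified by LC/MS. Oral AUC and Cmax dose-normalized to 1 mg/kg. Means ± SD of three individual experiments.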

[5] = Terminal elimination half life in Sprague-Dawley rat at 1 mg/kg, iv by LC/MS analysis; type: ADME, organism-based; parameters: dose 1 mg/kg, route intravenous; details: in vivo; method in brief: as §2
[6] = Bioavailability in Sprague-Dawley rat at 1 mg/kg, iv and 3 mg/kg, po by LC/MS analysis; type: ADME, organism-based; details: in vivo; method in brief: as §2
[7] = Cmax in Sprague-Dawley rat at 3 mg/kg, po by LC/MS analysis; type: ADME, organism-based; parameters: dose 3 mg/kg, route oral; details: in vivo; method in brief: as §2
[8] = Volume of distribution in Sprague-Dawley rat at 1 mg/kg, iv and 3 mg/kg, po by LC/MS analysis; type: ADME, organism-based; details: in vivo; method in brief: as §2
[9] = Inhibition of rat cathepsin S glycine 137 mutant by fluorescence assay
Method in brief: (§3)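 Recombinant rat cathepsins K, L, S (137Gly and 137Cys forms) and mouse cathepsin S in a fluorescence assay. Substrates: Z-Phe-Arg-MCA for K and L, Z-Leu-Leu-Arg-MCA for S. IC50 reported as means ± SD of three experiments.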

[10] = Inhibition of rat cathepsin S cysteine 137 mutant by fluorescence assay; method in brief: as §3
[11] = biological target: T2, Cathepsin K (Rattus norvegicus, UniProt O35186); assay: Inhibition of rat cathepsin K by fluorescence assay; method in brief: as §3
T2 sequence (O35186 whole entry): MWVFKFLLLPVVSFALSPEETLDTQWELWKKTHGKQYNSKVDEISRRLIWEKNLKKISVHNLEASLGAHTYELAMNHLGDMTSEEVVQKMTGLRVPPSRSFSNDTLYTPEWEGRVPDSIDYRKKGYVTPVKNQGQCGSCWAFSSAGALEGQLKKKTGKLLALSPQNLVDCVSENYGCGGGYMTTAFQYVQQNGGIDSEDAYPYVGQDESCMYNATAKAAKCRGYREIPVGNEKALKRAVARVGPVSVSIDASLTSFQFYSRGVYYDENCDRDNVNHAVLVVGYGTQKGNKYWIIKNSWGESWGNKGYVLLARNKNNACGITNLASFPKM

[12] = biological target: T3, Procathepsin L (Rattus norvegicus, UniProt P07154); assay: Inhibition of rat cathepsin L by fluorescence assay; method in brief: as §3
T3 sequence (P07154 whole entry): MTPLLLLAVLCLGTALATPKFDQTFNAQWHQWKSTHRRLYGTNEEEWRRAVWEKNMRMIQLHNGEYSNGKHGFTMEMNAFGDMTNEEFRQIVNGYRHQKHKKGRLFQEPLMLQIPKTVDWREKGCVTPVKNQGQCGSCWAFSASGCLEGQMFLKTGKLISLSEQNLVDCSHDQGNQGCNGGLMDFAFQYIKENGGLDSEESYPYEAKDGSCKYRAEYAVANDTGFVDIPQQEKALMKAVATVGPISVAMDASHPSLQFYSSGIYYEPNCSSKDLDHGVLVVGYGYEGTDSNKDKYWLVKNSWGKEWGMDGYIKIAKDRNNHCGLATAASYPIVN

[13] = biological target: Cathepsin S (Mus musculus, UniProt O70370); assay: Inhibition of mouse cathepsin S by fluorescence assay; method in brief: as §3
[14] = organism: Rattus norvegicus; assay: Selectivity for rat cathepsin S glycine 137 mutant over rat cathepsin K
Method in brief: (§4)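 Recombinant rat cathepsins in a fluorescence assay with MCA substrates: Z-Leu-Leu-Arg-MCA for cathepsin S (137Gly form), Z-Phe-Arg-MCA for K and L, and Z-Arg-Arg-MCA for B. IC50 values were taken as means ± SD of three experiments, and selectivity was compared from the IC50 values against the S enzyme and each other cathepsin.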

[15] = organism: Rattus norvegicus; assay: Selectivity for rat cathepsin S glycine 137 mutant over rat cathepsin L; method in brief: as §4
[16] = organism: Rattus norvegicus; assay: Selectivity for rat cathepsin S glycine 137 mutant over rat cathepsin B; method in brief: as §4
[17] = biological target: Cathepsin S (Mus musculus) (UniProt O70370); assay: Inhibition of cathepsin S-mediated proteolytic cleavage of MHC2 associated invariant chain in mouse splenocytes assessed as induction of accumulation of lip10; type: cell-based
[18] = tested on: Rattus norvegicus; assay: Reversal of neuropathic mechanical hyperalgesia in Wistar rat sciatic nerve ligation model assessed as paw withdrawal threshold at 30 mg/kg, po administered twice daily for 5 days after 3 hrs; type: functional
Method in brief: (§5)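 Partial sciatic nerve ligation in Wistar rats genotyped as 137Gly cathepsin S, with established mechanical hyperalgesia. Oral dosing in 0.5% methylcellulose/water; repeat regimen twice daily for 5 days, paw withdrawal thresholds 3 h post-dose. 6 animals/group; % reversal of hyperalgesia, mean ± SEM; ANOVA with Tukey's HSD versus vehicle.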

[19] = biological target: T4, Cytochrome P450 1A2 (Homo sapiens, UniProt P05177); assay: Inhibition of CYP1A2 at 10 uM; type: ADME
T4 sequence (P05177 whole entry): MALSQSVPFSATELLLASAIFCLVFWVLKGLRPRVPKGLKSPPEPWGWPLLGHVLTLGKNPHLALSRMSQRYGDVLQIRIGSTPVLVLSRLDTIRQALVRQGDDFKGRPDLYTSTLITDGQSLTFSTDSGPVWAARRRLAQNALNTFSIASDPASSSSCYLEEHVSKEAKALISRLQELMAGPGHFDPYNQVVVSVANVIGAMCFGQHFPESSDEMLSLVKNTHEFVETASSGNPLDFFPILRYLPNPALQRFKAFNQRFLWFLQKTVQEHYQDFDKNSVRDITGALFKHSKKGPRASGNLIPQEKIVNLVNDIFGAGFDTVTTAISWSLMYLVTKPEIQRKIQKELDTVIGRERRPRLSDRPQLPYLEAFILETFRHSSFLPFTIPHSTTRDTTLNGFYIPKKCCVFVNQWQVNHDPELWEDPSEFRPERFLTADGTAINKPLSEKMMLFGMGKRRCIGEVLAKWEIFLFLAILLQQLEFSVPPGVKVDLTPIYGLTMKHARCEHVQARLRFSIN
Method in brief: (§6)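 Tested against a panel of cytochrome P450 enzymes at a maximum concentration of 10 µM.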

[20] = biological target: Cytochrome P450 2C9 (Homo sapiens, UniProt P11712); assay: Inhibition of CYP2C9 at 10 uM; type: ADME; method in brief: as §6
[21] = biological target: Cytochrome P450 2C19 (Homo sapiens, UniProt P33261); assay: Inhibition of CYP2C19 at 10 uM; type: ADME; method in brief: as §6
[22] = biological target: Cytochrome P450 2D6 (Homo sapiens, UniProt P10635); assay: Inhibition of CYP2D6 at 10 uM; type: ADME; method in brief: as §6
[23] = biological target: Cytochrome P450 3A4 (Homo sapiens, UniProt P08684); assay: Inhibition of CYP3A4 at 10 uM; type: ADME; method in brief: as §6
[24] = Genotoxicity in liver S9 fraction by Ames test; type: toxicity, subcellular
Method in brief: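 Standard Ames test run with liver S9 enzyme.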

[25] = tested on: Rattus norvegicus; assay: Reversal of neuropathic mechanical hyperalgesia in Wistar rat sciatic nerve ligation model with cathepsin S glycine 137 mutation at 100 mg/kg, po; type: functional; method in brief: as §5

Chain of Procathepsin L (Homo sapiens, UniProt P07711) (P07711 whole entry): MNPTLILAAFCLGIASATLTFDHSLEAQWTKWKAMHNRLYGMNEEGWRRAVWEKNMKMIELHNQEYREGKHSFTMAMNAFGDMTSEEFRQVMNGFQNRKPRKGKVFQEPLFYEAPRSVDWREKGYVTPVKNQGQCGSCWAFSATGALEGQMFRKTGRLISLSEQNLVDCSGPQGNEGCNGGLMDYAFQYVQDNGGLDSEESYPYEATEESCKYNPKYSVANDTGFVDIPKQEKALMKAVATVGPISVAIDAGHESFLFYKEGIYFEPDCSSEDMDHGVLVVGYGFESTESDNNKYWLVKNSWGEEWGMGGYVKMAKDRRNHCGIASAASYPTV
Chain of Cathepsin S (Homo sapiens, UniProt P25774) (P25774 whole entry): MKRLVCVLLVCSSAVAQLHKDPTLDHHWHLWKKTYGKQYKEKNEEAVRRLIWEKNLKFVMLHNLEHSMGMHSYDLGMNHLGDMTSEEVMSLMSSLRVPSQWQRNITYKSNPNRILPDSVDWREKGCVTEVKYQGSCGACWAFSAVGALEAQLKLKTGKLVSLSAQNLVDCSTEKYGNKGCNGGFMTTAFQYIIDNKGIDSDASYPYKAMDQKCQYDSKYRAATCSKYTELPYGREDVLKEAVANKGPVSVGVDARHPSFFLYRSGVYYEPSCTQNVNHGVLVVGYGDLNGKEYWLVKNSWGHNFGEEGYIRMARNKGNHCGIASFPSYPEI
Chain of Cytochrome P450 2D6 (P10635 whole entry): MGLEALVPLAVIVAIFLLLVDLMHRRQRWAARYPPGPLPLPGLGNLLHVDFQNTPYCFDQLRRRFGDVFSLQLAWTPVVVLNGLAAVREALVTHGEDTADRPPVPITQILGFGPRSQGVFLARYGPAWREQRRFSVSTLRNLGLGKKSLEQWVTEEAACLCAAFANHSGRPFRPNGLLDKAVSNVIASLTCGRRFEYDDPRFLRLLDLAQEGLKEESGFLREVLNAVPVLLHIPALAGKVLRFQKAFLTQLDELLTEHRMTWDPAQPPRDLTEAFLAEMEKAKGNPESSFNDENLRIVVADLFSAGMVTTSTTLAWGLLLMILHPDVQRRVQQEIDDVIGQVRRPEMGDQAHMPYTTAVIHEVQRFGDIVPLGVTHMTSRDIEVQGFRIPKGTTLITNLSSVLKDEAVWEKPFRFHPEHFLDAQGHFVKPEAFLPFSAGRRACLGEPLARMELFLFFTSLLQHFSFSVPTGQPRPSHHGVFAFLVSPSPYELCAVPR
Chain of Cytochrome P450 2C9 (P11712 whole entry): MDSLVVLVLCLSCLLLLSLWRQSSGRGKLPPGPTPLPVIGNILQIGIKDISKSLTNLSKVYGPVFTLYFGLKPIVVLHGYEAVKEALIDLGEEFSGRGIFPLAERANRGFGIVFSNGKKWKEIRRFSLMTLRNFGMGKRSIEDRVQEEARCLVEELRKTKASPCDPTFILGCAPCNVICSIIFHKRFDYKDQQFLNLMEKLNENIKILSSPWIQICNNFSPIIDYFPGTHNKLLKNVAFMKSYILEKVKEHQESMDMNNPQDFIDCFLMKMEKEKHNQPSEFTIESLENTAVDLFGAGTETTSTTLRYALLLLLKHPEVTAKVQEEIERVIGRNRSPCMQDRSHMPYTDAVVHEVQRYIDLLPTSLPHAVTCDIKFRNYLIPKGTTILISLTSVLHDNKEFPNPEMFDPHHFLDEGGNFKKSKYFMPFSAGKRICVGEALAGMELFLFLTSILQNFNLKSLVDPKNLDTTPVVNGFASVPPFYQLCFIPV
Chain of Cytochrome P450 3A4 (P08684 whole entry): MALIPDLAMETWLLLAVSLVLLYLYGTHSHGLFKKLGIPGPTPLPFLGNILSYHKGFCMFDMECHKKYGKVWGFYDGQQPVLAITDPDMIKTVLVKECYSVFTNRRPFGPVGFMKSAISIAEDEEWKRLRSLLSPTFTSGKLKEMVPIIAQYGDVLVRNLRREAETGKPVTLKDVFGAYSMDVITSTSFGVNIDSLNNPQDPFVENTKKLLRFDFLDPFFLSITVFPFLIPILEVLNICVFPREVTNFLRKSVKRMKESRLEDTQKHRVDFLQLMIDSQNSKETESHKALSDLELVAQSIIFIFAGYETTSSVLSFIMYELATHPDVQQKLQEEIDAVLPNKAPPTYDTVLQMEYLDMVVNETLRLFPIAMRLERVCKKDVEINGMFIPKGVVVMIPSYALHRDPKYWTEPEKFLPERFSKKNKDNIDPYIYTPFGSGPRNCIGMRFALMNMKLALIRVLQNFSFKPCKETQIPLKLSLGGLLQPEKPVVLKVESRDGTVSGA
Chain of Cytochrome P450 2C19 (P33261 whole entry): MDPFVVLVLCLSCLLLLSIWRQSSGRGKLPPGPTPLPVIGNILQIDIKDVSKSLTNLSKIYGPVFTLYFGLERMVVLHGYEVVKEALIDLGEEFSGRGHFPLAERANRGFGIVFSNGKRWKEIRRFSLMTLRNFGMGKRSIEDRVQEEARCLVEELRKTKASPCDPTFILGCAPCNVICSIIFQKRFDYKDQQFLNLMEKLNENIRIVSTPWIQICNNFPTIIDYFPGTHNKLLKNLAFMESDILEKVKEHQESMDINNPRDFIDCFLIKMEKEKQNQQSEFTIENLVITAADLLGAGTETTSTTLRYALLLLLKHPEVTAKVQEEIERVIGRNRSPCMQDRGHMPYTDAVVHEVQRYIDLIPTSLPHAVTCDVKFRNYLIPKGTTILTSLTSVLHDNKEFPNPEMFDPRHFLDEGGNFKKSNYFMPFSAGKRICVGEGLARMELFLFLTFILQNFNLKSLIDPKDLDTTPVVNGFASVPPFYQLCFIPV

pIC50 [1]	pIC50 [2]	pIC50 [3]	clearance [4] [mL/min/kg]	half-life [5] [h]	bioavailability [6] [%]	Cmax [7] [nM]	Vd [8] [L/kg]	pIC50 [9]	pIC50 [10]	pIC50 [11]	pIC50 [12]	pIC50 [13]	Activity [14]	Activity [15]	Activity [16]	Compound	other results
8.30	7.10	5.64	–	–	–	–	–	–	–	–	–	–	–	–	–	CC(=O)N1CCN(c2ccc(OCc3cc4cnc(C#N)nc4n3CCC3CCCC3)cc2)CC1	–
–	5.78	5.28	65	1.1	53	61	5.6	8.00	< 5.00	< 5.00	< 5.00	8.00	> 100	> 100	> 100	CC(=O)N1CCN(c2ccc(OCc3cc4cnc(C#N)nc4n3CCC3CCCCC3)cc2)CC1	–
7.77	< 6.00	< 6.00	–	–	–	–	–	–	–	–	–	–	–	–	–	CC(=O)N1CCN(c2ccc(OCc3cc4cnc(C#N)nc4n3CCc3ccc(Cl)cc3)cc2)CC1	–
7.74	5.23	5.17	45	1.7	24	30	5.7	7.92	< 5.00	< 5.00	< 5.00	7.85	> 100	> 100	> 100	CC(=O)N1CCN(c2ccc(OCc3cc4cnc(C#N)nc4n3CCC3CCCCC3)c(F)c2)CC1	Activity [17]: Dose-dependent effect; Activity [18]: 63%; Activity [19]: Not Active; Activity [20]: Not Active; Activity [21]: Not Active; Activity [22]: Not Active; Activity [23]: Not Active; Activity [24]: Non-toxic; Activity [25]: 54%
